Test results taken from ChEMBL document CHEMBL3352424, “Synthesis, biological evaluation and 3D-QSAR study of hydrazide, semicarbazide and thiosemicarbazide derivatives of 4-(adamantan-1-yl)quinoline as anti-tuberculosis agents” (Eur J Med Chem, 2014).
pIC50: −log10 of the molar value. ≈ marks a conversion by molar mass, not a printed value.

Legend:
[1] = test system: Mycobacterium tuberculosis; experiment: Antitubercular activity against Mycobacterium tuberculosis H37Rv strain by BACTEC 460 radiometric assay; assay type: functional, organism-based
[2] = test system: Mycobacterium tuberculosis; experiment: Antitubercular activity against Mycobacterium tuberculosis H37Rv strain at 6.25 ug/ml by microplate alamar blue assay; assay type: functional
L929 = experiment: Cytotoxicity against mouse L929 cells assessed as reduction in cell viability up to 200 ug/ml after 5 days by MTT assay; assay type: cell-based; conditions: l929, 120 h
In short: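 MTT viability assay in mouse fibroblasts, run on compounds active against TB, with 200 µg/mL as the highest test concentration.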

SMILES | pIC50 [1] | MIC90 [1] [µg/mL] | inhibition at 6.25 µg/mL [2] [%] | Activity (L929) | MIC99 [1] [µg/mL]
COc1cc(NC(=S)NNC(=O)c2cc(C34CC5CC(CC(C5)C3)C4)c3ccccc3n2)cc(OC)c1OC | 4.84 | 6.25 (≈ 11.4 µM) | 46 | Non-toxic | 
CCc1cccc(CC)c1NC(=O)NNC(=O)c1cc(C23CC4CC(CC(C4)C2)C3)c2ccccc2n1 | 4.47 | 6.25 (≈ 12.6 µM) | 27 | Non-toxic | 
O=C(NNC(=S)Nc1ccc([N+](=O)[O-])cc1Cl)c1cc(C23CC4CC(CC(C4)C2)C3)c2ccccc2n1 | 6.31 | 6.25 (≈ 11.7 µM) | 96 | Non-toxic | 
C=CCCCCCCCCC(=O)NNC(=O)c1cc(C23CC4CC(CC(C4)C2)C3)c2ccccc2n1 | 4.89 | 6.25 (≈ 12.8 µM) | 50 | Non-toxic | 
O=C(NNC(=O)c1ccco1)c1cc(C23CC4CC(CC(C4)C2)C3)c2ccccc2n1 |  | 6.25 (≈ 15 µM) | 0 | Non-toxic | 
CC(C)(C)NC(=S)NNC(=O)c1cc(C23CC4CC(CC(C4)C2)C3)c2ccccc2n1 | 5.80 | 6.25 (≈ 14.3 µM) | 90 | Non-toxic | 
CCCCCNC(=O)NNC(=O)c1cc(C23CC4CC(CC(C4)C2)C3)c2ccccc2n1 | 4.93 | 6.25 (≈ 14.4 µM) | 55 | Non-toxic | 
O=C(NNC(=S)NC1CCCCC1)c1cc(C23CC4CC(CC(C4)C2)C3)c2ccccc2n1 |  | 6.25 (≈ 13.5 µM) | 0 | Non-toxic | 
O=C(NNC(=O)N1CCOCC1)c1cc(C23CC4CC(CC(C4)C2)C3)c2ccccc2n1 | 3.33 | 6.25 (≈ 14.4 µM) | 3 | Non-toxic | 
O=C(NNC(=O)c1cc(C23CC4CC(CC(C4)C2)C3)c2ccccc2n1)c1cccnc1 | 5.29 | 6.25 (≈ 14.7 µM) | 74 | Non-toxic | 
NNC(=O)c1ccncc1 [ISONIAZID] |  |  |  |  | 0.1 (≈ 0.729 µM)
O=C(NNC(=S)Nc1ccc([N+](=O)[O-])cc1)c1cc(C23CC4CC(CC(C4)C2)C3)c2ccccc2n1 | 6.10 | 6.25 (≈ 12.5 µM) | 94 | Non-toxic | 
O=C(NNC(=S)Nc1cccc2ccccc12)c1cc(C23CC4CC(CC(C4)C2)C3)c2ccccc2n1 | 4.80 | 6.25 (≈ 12.3 µM) | 44 | Non-toxic | 
O=C(NNC(=O)c1cc(C23CC4CC(CC(C4)C2)C3)c2ccccc2n1)Nc1cccc(F)c1 | 5.42 | 6.25 (≈ 13.6 µM) | 78 | Non-toxic | 
O=C(NNC(=O)c1cccs1)c1cc(C23CC4CC(CC(C4)C2)C3)c2ccccc2n1 | 3.83 | 6.25 (≈ 14.5 µM) | 9 | Non-toxic | 
O=C(NNC(=S)Nc1ccccc1C(F)(F)F)c1cc(C23CC4CC(CC(C4)C2)C3)c2ccccc2n1 | 5.54 | 6.25 (≈ 11.9 µM) | 79 | Non-toxic | 
O=C(NNC(=O)c1cc(C23CC4CC(CC(C4)C2)C3)c2ccccc2n1)c1ccncc1 | 4.94 | 6.25 (≈ 14.7 µM) | 56 | Non-toxic | 
O=C(NNC(=O)c1cc(C23CC4CC(CC(C4)C2)C3)c2ccccc2n1)NC12CC3CC(CC(C3)C1)C2 | 4.61 | 6.25 (≈ 12.5 µM) | 34 | Non-toxic | 
Cc1cc(C)c(NC(=O)NNC(=O)c2cc(C34CC5CC(CC(C5)C3)C4)c3ccccc3n2)c(C)c1 | 5.41 | 6.25 (≈ 12.9 µM) | 77 | Non-toxic | 
O=C(NNC(=O)c1cc(C23CC4CC(CC(C4)C2)C3)c2ccccc2n1)c1cccc(C(F)(F)F)c1 | 5.24 | 6.25 (≈ 12.7 µM) | 69 | Non-toxic | 
O=C(NNC(=O)c1cc(C23CC4CC(CC(C4)C2)C3)c2ccccc2n1)NC1CCCC1 | 5.56 | 6.25 (≈ 14.4 µM) | 84 | Non-toxic | 
O=C(NNC(=O)c1cc(C23CC4CC(CC(C4)C2)C3)c2ccccc2n1)c1ccccc1 | 3.97 | 6.25 (≈ 14.7 µM) | 12 | Non-toxic | 
O=C(NNC(=O)c1cccc2ccccc12)c1cc(C23CC4CC(CC(C4)C2)C3)c2ccccc2n1 | 5.35 | 6.25 (≈ 13.1 µM) | 88 | Non-toxic | 
O=C(NNC(=S)Nc1ccccc1)c1cc(C23CC4CC(CC(C4)C2)C3)c2ccccc2n1 | 4.00 | 6.25 (≈ 13.7 µM) | 12 | Non-toxic | 

SMILES | pIC50 [1] | MIC90 [1] [µg/mL] | inhibition at 6.25 µg/mL [2] [%] | Activity (L929) | MIC99 [1] [µg/mL]
COc1ccc(NC(=O)NNC(=O)c2cc(C34CC5CC(CC(C5)C3)C4)c3ccccc3n2)cc1 | 5.43 | 6.25 (≈ 13.3 µM) | 78 | Non-toxic | 
O=C(NNC(=S)Nc1ccc(OC(F)(F)F)cc1)c1cc(C23CC4CC(CC(C4)C2)C3)c2ccccc2n1 | 5.84 | 6.25 (≈ 11.6 µM) | 89 | Non-toxic | 
COc1ccc(C)cc1NC(=S)NNC(=O)c1cc(C23CC4CC(CC(C4)C2)C3)c2ccccc2n1 | 4.04 | 6.25 (≈ 12.5 µM) | 12 | Non-toxic | 
CCCCOc1ccc(NC(=O)NNC(=O)c2cc(C34CC5CC(CC(C5)C3)C4)c3ccccc3n2)cc1 | 5.11 | 6.25 (≈ 12.2 µM) | 61 | Non-toxic | 
O=C(NNC(=O)c1cc(C23CC4CC(CC(C4)C2)C3)c2ccccc2n1)c1ccc2ccccc2c1 | 5.33 | 6.25 (≈ 13.1 µM) | 90 | Non-toxic | 
O=C(NNC(=S)Nc1cccc(Cl)c1Cl)c1cc(C23CC4CC(CC(C4)C2)C3)c2ccccc2n1 | 5.38 | 6.25 (≈ 11.9 µM) | 74 | Non-toxic | 
CCCCCCNC(=O)NNC(=O)c1cc(C23CC4CC(CC(C4)C2)C3)c2ccccc2n1 | 4.80 | 6.25 (≈ 13.9 µM) | 47 | Non-toxic | 
O=C(NNC(=O)c1cc(C23CC4CC(CC(C4)C2)C3)c2ccccc2n1)Nc1ccc(F)cc1 | 5.19 | 6.25 (≈ 13.6 µM) | 68 | Non-toxic | 
CO[C@H]1/C=C/O[C@@]2(C)Oc3c(C)c(O)c4c(O)c(c(/C=N/N5CCN(C)CC5)c(O)c4c3C2=O)NC(=O)/C(C)=C\C=C\[C@H](C)[C@H](O)[C@@H](C)[C@@H](O)[C@@H](C)[C@H](OC(C)=O)[C@@H]1C [RIFAMPIN] |  |  | 99 |  | 0.2 (≈ 0.243 µM)
O=C(NNC(=O)C12CC3CC(CC(C3)C1)C2)c1cc(C23CC4CC(CC(C4)C2)C3)c2ccccc2n1 | 5.71 | 6.25 (≈ 12.9 µM) | 87 | Non-toxic | 
O=C(NNC(=O)c1c(F)c(F)c(F)c(F)c1F)c1cc(C23CC4CC(CC(C4)C2)C3)c2ccccc2n1 | 5.78 | 6.25 (≈ 12.1 µM) | 88 | Non-toxic | 
C=CCNC(=S)NNC(=O)c1cc(C23CC4CC(CC(C4)C2)C3)c2ccccc2n1 | 5.39 | 6.25 (≈ 14.9 µM) | 77 | Non-toxic | 
CCCCCCCCCCCCCCCCNC(=O)NNC(=O)c1cc(C23CC4CC(CC(C4)C2)C3)c2ccccc2n1 | 4.25 | 6.25 (≈ 10.6 µM) | 16 | Non-toxic | 
CC(=O)NNC(=O)c1cc(C23CC4CC(CC(C4)C2)C3)c2ccccc2n1 | 3.49 | 6.25 (≈ 17.2 µM) | 5 | Non-toxic | 
CCc1ccccc1NC(=S)NNC(=O)c1cc(C23CC4CC(CC(C4)C2)C3)c2ccccc2n1 | 5.80 | 6.25 (≈ 12.9 µM) | 89 | Non-toxic | 
O=C(NNC(=S)Nc1cc(Cl)ccc1Cl)c1cc(C23CC4CC(CC(C4)C2)C3)c2ccccc2n1 | 4.80 | 6.25 (≈ 11.9 µM) | 43 | Non-toxic | 
O=C(NNC(=O)c1cc(C23CC4CC(CC(C4)C2)C3)c2ccccc2n1)NC1CCCCCCCCCCC1 | 5.75 | 6.25 (≈ 11.8 µM) | 87 | Non-toxic | 
O=C(NNC(=S)NCCc1ccccc1)c1cc(C23CC4CC(CC(C4)C2)C3)c2ccccc2n1 | 4.84 | 6.25 (≈ 12.9 µM) | 47 | Non-toxic | 
COc1cc(NC(=O)NNC(=O)c2cc(C34CC5CC(CC(C5)C3)C4)c3ccccc3n2)cc(OC)c1OC | 4.38 | 6.25 (≈ 11.8 µM) | 22 | Non-toxic | 
CC(C)(C)c1ccc(NC(=O)NNC(=O)c2cc(C34CC5CC(CC(C5)C3)C4)c3ccccc3n2)cc1 | 4.65 | 6.25 (≈ 12.6 µM) | 37 | Non-toxic | 
CCNC(=S)NNC(=O)c1cc(C23CC4CC(CC(C4)C2)C3)c2ccccc2n1 | 5.23 | 6.25 (≈ 15.3 µM) | 72 | Non-toxic | 
CCCCCCCCCCC(=O)NNC(=O)c1cc(C23CC4CC(CC(C4)C2)C3)c2ccccc2n1 | 4.57 | 6.25 (≈ 12.8 µM) | 32 | Non-toxic | 
COc1ccc(OC)c(NC(=S)NNC(=O)c2cc(C34CC5CC(CC(C5)C3)C4)c3ccccc3n2)c1 | 5.55 | 6.25 (≈ 12.1 µM) | 81 | Non-toxic | 
Cc1ccc(NC(=S)NNC(=O)c2cc(C34CC5CC(CC(C5)C3)C4)c3ccccc3n2)cc1 | 4.34 | 6.25 (≈ 13.3 µM) | 23 | Non-toxic | 
